Test results: ChEMBL document CHEMBL1149082, “Discovery of novel thieno[2,3-d]pyrimidin-4-yl hydrazone-based inhibitors of Cyclin D1-CDK4: synthesis, biological evaluation, and structure-activity relationships” (Bioorg Med Chem Lett, 2009)
Values after ≈ are worked out from the molar mass of the structure shown. Active and inactive are the calls of the source. No cut-off for these calls is given here.

Experiments:
[1] = molecular target: T1, Cyclin-dependent kinase 4 (Homo sapiens, UniProt P11802); assay: Inhibition of CDK4-mediated retinoblastoma protein phosphorylation by dose-response curve analysis
In short: (§1)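 Kinase assay read as Rb phosphorylation by cyclin D1-CDK4 or cyclin E-CDK2. IC50 is the concentration (μg/mL) giving 50% inhibition of Rb phosphorylation, read from the dose-response curve. Values are means of at least two determinations.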

PC-6 = assay: Antiproliferative activity against human PC6 cells by dose-response curve analysis; format: functional, cell-based
In short: (§2)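 Cell growth inhibition measured from dose-response curves at ten concentrations. IC50 is the concentration giving 50% growth inhibition, read from these curves.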

[2] = molecular target: Cyclin-dependent kinase 2 (Homo sapiens, UniProt P24941); assay: Inhibition of CDK2-mediated retinoblastoma protein phosphorylation by dose-response curve analysis; in short: as §1
HCT-116 [3] = assay: Antiproliferative activity against human HCT116 cells by dose-response curve analysis; format: functional, cell-based; in short: as §2
DLD-1 = assay: Antiproliferative activity against human DLD1 cells by MTT assay; format: functional, cell-based; in short: as §2
[4] = Antiproliferative activity against mouse B16-BL6 cells by MTT assay; format: functional, cell-based; in short: as §2
HCT-116 [5] = assay: Antiproliferative activity against SN2-3-resistant human HCT116 cells by MTT assay; format: functional, cell-based; in short: as §2
WiDr = assay: Antiproliferative activity against human WiDr cells by MTT assay; format: functional, cell-based; in short: as §2
MDA-MB-231 = assay: Antiproliferative activity against human MDA-MB-231 cells by MTT assay; format: functional, cell-based; in short: as §2
MDA-MB-468 = assay: Antiproliferative activity against human MDA-MB-468 cells by MTT assay; format: functional, cell-based; in short: as §2
HCT-116 [6] = assay: Antiproliferative activity against docetaxal-resistant human HCT116 cells by MTT assay; format: functional, cell-based; in short: as §2
P388 = assay: Antiproliferative activity against mouse P388 cells by MTT assay; format: functional, cell-based; in short: as §2
MKN-28 = assay: Antiproliferative activity against human MKN28 cells by MTT assay; format: functional, cell-based; in short: as §2
Mus musculus [7] = assay: Toxicity in nude mouse xenografted with human HCT116 cells assessed as death at 200 mg/kg, iv qd for 4 days; format: organism-based, HCT-116; set-up: dose 200 mg/kg, route intravenous; conditions: in vivo, 96 h
In short: (§3)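 Mice bearing HCT116 colon solid tumours (n=5 per group) dosed as the hydrochloride salt dissolved in 40% Captisol at 200 mg/kg once daily for 4 days (qdx4), i.v. or p.o. Toxicity recorded as the number of mice dead from toxicity over the number used, with maximum body-weight loss also noted.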

[8] = Solubility in 40% captisol; format: physicochemical
HCT-116 [9] = assay: Cell cycle arrest in human HCT116 cells assessed as decrease in accumulation at G2/M phase at 500 ng/mL after 16 hrs by FACS analysis; format: functional, cell-based
In short: (§4)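 HCT116 cells exposed to test compound at various concentrations for 16 hr, then collected. DNA content measured by flow cytometry to assign G1, S and G2/M fractions.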

Mus musculus [10] = assay: Toxicity in nude mouse xenografted with human HCT116 cells assessed as death at 200 mg/kg, po qd for 4 days; format: organism-based, HCT-116; set-up: dose 200 mg/kg, route oral; conditions: in vivo, 96 h; in short: as §3
Mus musculus [11] = assay: Toxicity in nude mouse xenografted with human HCT116 cells assessed as maximum body weight loss at 200 mg/kg, po qd for 4 days; format: organism-based, HCT-116; set-up: dose 200 mg/kg, route oral; conditions: in vivo, 96 h
In short: (§5)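 HCT116 solid tumours in mice. Hydrochloride salt dissolved in 40% Captisol, dosed 200 mg/kg once daily for 4 days (qdx4), i.v. or p.o. Read-outs: maximum inhibition rate of tumour volume, maximum body weight loss, and toxic deaths out of 5 mice.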

HCT-116 [12] = assay: Antitumor activity against human HCT116 cells xenografted in nude mouse assessed as maximum inhibition of […] growth at 200 mg/kg, po qd for 4 days; format: functional; conditions: HCT-116, 96 h; in short: as §5
HCT-116 [13] = assay: Cell cycle arrest in human HCT116 cells assessed as decrease in accumulation at S phase at 500 ng/mL after 16 hrs by FACS analysis; format: functional, cell-based; in short: as §4
HCT-116 [14] = assay: Antitumor activity against human HCT116 cells xenografted in nude mouse assessed as maximum inhibition of […] growth at 200 mg/kg, iv qd for 4 days; format: functional; conditions: HCT-116, 96 h; in short: as §5
HCT-116 [15] = assay: Cell cycle arrest in human HCT116 cells assessed as accumulation at G1 phase at 500 ng/mL after 16 hrs by FACS analysis; format: functional; in short: as §4
Mus musculus [16] = assay: Toxicity in nude mouse xenografted with human HCT116 cells assessed as maximum body weight loss at 200 mg/kg, iv qd for 4 days; format: organism-based, HCT-116; set-up: dose 200 mg/kg, route intravenous; conditions: in vivo, 96 h; in short: as §5
[17] = molecular target: T1, Cyclin-dependent kinase 4; assay: Inhibition of CDK4-mediated retinoblastoma protein phosphorylation up to 20 ug/mL by dose-response curve analysis
[18] = molecular target: T1, Cyclin-dependent kinase 4; assay: Inhibition of CDK4-mediated retinoblastoma protein phosphorylation up to 20 ug/mL by dose-response curve analysis; in short: as §1
[19] = Aqueous solubility in water; format: physicochemical
HCT-116 [20] = assay: Cell cycle arrest in human HCT116 cells assessed as increase in accumulation at G1 phase after 16 hrs by FACS analysis; format: functional, cell-based; in short: as §4

Structure (SMILES) | IC50 [1] [µM] | IC50 [2] [µM] | IC50 (HCT-116 [3]) [µg/mL] | IC50 (PC-6) [µg/mL] | other results
CCc1cc2c(N/N=C\c3cccs3)nc(C)nc2s1 | > 66.1 | > 66.1 | – | – | –
CCc1cc2c(N/N=C\C3CC3)ncnc2s1 | 13 | 16.6 | – | – | –
C/C(=N/Nc1ncnc2sc(C(C)C)cc12)c1cccs1 | 8.85 | 28.1 | – | – | –
C(=N/Nc1ncnc2sc3c(c12)CCCC3)/c1cccs1 | > 63.6 | > 63.6 | – | – | –
CC(C)c1cc2c(N/N=C\c3cccnc3)ncnc2s1 | 1.85 | 2.35 | – | 0.889 (≈ 2.99 µM) | –
CC(C)c1cc2c(N/N=C\c3ccccn3)ncnc2s1 | 2.96 | 10.4 | 0.01 (≈ 0.0336 µM) | 0.003 (≈ 0.0101 µM) | –
CC(C)(C)c1cc2c(N/N=C\c3ccccn3)ncnc2s1 | 2.89 | 8.99 | 0.014 (≈ 0.045 µM) | 0.009 (≈ 0.0289 µM) | Activity (Mus musculus [7]): Non-toxic; IC50 (DLD-1): 0.037 µg/mL (≈ 0.119 µM); IC50 [4]: 0.045 µg/mL (≈ 0.145 µM); IC50 (HCT-116 [5]): 0.005 µg/mL (≈ 0.0161 µM); solubility [8]: Soluble; Activity (HCT-116 [9]): Active; Activity (Mus musculus [10]): Non-toxic; IC50 (WiDr): 0.019 µg/mL (≈ 0.061 µM); Activity (Mus musculus [11]): 4.6%; inhibition in vivo at 200 mg/kg (HCT-116 [12]): 54.1%; IC50 (MDA-MB-231): 0.019 µg/mL (≈ 0.061 µM); IC50 (MDA-MB-468): 0.008 µg/mL (≈ 0.0257 µM); Activity (HCT-116 [13]): Active; IC50 (HCT-116 [6]): 0.007 µg/mL (≈ 0.0225 µM); inhibition in vivo at 200 mg/kg (HCT-116 [14]): 67.9%; IC50 (P388): 0.006 µg/mL (≈ 0.0193 µM); Activity (HCT-116 [15]): 64%; Activity (Mus musculus [16]): 22.6%; IC50 (MKN-28): 0.049 µg/mL (≈ 0.157 µM)
CCc1cc2c(N/N=C\C(C)(C)C)ncnc2s1 | 16.8 | 14.5 | 1.66 (≈ 6.33 µM) | 1.55 (≈ 5.91 µM) | –
Cc1cc2c(N/N=C\c3cccs3)ncnc2s1 | 6.92 | 6.2 | – | – | –
C(=N/Nc1ncnc2sc(Cc3ccccc3)cc12)/c1cccs1 | > 57.1 | 18.5 | – | – | Activity [17]: inactive
CC(C)c1cc2c(-n3ccc(-c4cccs4)n3)ncnc2s1 | > 61.3 | > 61.3 | – | – | Activity [18]: inactive
Cc1ccc(/C=N\Nc2ncnc3sc(C(C)(C)C)cc23)nc1 | 2.7 | 36.9 | 0.02 (≈ 0.0615 µM) | 0.009 (≈ 0.0277 µM) | –
CCc1cc2c(N/N=C\c3cccs3)nc(-c3ccccc3)nc2s1 | > 54.9 | > 54.9 | – | – | –
CCc1c(C)sc2ncnc(N/N=C\c3cccs3)c12 | 52.9 | 39.7 | – | – | –
CCc1cc2c(N/N=C\c3cccs3)ncnc2s1 | 2.6 | 3.81 | 1.61 (≈ 5.58 µM) | 0.566 (≈ 1.96 µM) | IC50 (DLD-1): 1.12 µg/mL (≈ 3.88 µM); IC50 [4]: 2.44 µg/mL (≈ 8.46 µM); IC50 (HCT-116 [5]): 1.34 µg/mL (≈ 4.65 µM); IC50 (WiDr): 1.36 µg/mL (≈ 4.72 µM); IC50 (MDA-MB-231): 1.87 µg/mL (≈ 6.48 µM); IC50 (MDA-MB-468): 0.048 µg/mL (≈ 0.166 µM); IC50 (HCT-116 [6]): 1.21 µg/mL (≈ 4.2 µM); IC50 (P388): 1.01 µg/mL (≈ 3.5 µM); IC50 (MKN-28): 2.86 µg/mL (≈ 9.92 µM)
Cc1csc2ncnc(N/N=C\c3cccs3)c12 | > 72.9 | > 72.9 | – | – | –

Compounds with a lower IC50 [1], results first:

IC50 [1] [µM] | IC50 [2] [µM] | IC50 (HCT-116 [3]) [µg/mL] | Structure (SMILES) | IC50 (PC-6) [µg/mL] | other results
1.73 | 10.6 | 0.059 (≈ 0.173 µM) | CC(C)(C)c1cc2c(N/N=C\c3cccc(CN)n3)ncnc2s1 | 0.036 (≈ 0.106 µM) | –
1.61 | 1.8 | – | CC(C)(C)c1cc2c(N/N=C\c3cccnc3)ncnc2s1 | 1.45 (≈ 4.66 µM) | –
1.6 | 21.2 | 0.268 (≈ 0.823 µM) | Cc1cccc(/C=N\Nc2ncnc3sc(C(C)(C)C)cc23)n1 | 0.258 (≈ 0.793 µM) | –
1.59 | 2.97 | – | CC(C)c1cc2c(N/N=C\c3ccccc3)ncnc2s1 | 0.651 (≈ 2.2 µM) | –
1.36 | 1.92 | – | CC(C)c1cc2c(N/N=C\c3ccco3)ncnc2s1 | 3.78 (≈ 13.2 µM) | –
1.03 | 6.15 | 0.039 (≈ 0.114 µM) | CC(C)(C)c1cc2c(N/N=C\c3cccc(CO)n3)ncnc2s1 | 0.034 (≈ 0.0996 µM) | –
0.807 | 1.11 | – | CC(C)c1cc2c(N/N=C\c3ccncc3)ncnc2s1 | > 10 | –
0.705 | 20 | 0.185 (≈ 0.522 µM) | CNCc1cccc(/C=N\Nc2ncnc3sc(C(C)(C)C)cc23)n1 | 0.189 (≈ 0.533 µM) | IC50 (DLD-1): 0.221 µg/mL (≈ 0.623 µM); IC50 [4]: 0.379 µg/mL (≈ 1.07 µM); IC50 (HCT-116 [5]): 0.269 µg/mL (≈ 0.759 µM); IC50 (WiDr): 0.263 µg/mL (≈ 0.742 µM); IC50 (MDA-MB-231): 0.279 µg/mL (≈ 0.787 µM); IC50 (MDA-MB-468): 0.159 µg/mL (≈ 0.449 µM); IC50 (HCT-116 [6]): 0.29 µg/mL (≈ 0.818 µM); IC50 (P388): 0.131 µg/mL (≈ 0.37 µM); IC50 (MKN-28): 0.686 µg/mL (≈ 1.94 µM)
0.414 | 13.4 | 0.363 (≈ 0.884 µM) | CC(C)(C)c1cc2c(N/N=C\c3cccc(CN4CCOCC4)n3)ncnc2s1 | 0.261 (≈ 0.636 µM) | –
0.379 | 1.77 | – | CC(C)(C)c1cc2c(N/N=C\c3cccs3)ncnc2s1 | – | –
0.165 | 1.16 | – | CC(C)c1cc2c(N/N=C\c3cccs3)ncnc2s1 | – | solubility [19]: < 0.1 µg/mL
0.152 | 3.8 | 0.429 (≈ 1.16 µM) | CN(C)Cc1cccc(/C=N\Nc2ncnc3sc(C(C)(C)C)cc23)n1 | 0.381 (≈ 1.03 µM) | IC50 (DLD-1): 0.506 µg/mL (≈ 1.37 µM); IC50 [4]: 1.09 µg/mL (≈ 2.96 µM); IC50 (HCT-116 [5]): 0.755 µg/mL (≈ 2.05 µM); Activity (HCT-116 [20]): Dose-dependent effect; solubility [19]: 44 µg/mL (≈ 119 µM); IC50 (WiDr): 0.889 µg/mL (≈ 2.41 µM); IC50 (MDA-MB-231): 0.919 µg/mL (≈ 2.49 µM); IC50 (MDA-MB-468): 0.315 µg/mL (≈ 0.855 µM); IC50 (HCT-116 [6]): 0.973 µg/mL (≈ 2.64 µM); IC50 (P388): 0.37 µg/mL (≈ 1 µM); IC50 (MKN-28): 1.39 µg/mL (≈ 3.77 µM)
